# Several values for one entry are separate records, joined by “and”; a condition that tells them apart may be missing. Identical values can stand only once.
# Tested on: HEK-293T
# Assay: Multiplex assay against HEK293T;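 as to Population Tubulin-Different-Phenotype (%): share of the cells with healthy nuclei that show this phenotype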
# Format: toxicity, cell-based
# Conditions: human
# Method in brief: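 At seeding, live cells were stained with Hoechst33342, BioTracker Green Microtubule Cytoskeleton Dye, MitoTracker Red and Annexin V Alexa Fluor 680. After compound addition they were imaged on a CQ1 microscope at 37°C and 5% CO2, and CellPathfinder machine-learning gating sorted them into Hoechst high-intensity objects or normal cells, with normal cells further split into healthy, pyknosed or fragmented nuclei and pyknosed cells into mitotic or apoptotic. Tubulin, mitochondrial-mass and membrane-permeability phenotypes are given as per cents of cells with healthy nuclei.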
# [1] = 12 h, 10 µM, compound concentration 10 uM, replicate 1
# [2] = 12 h, 10 µM, compound concentration 10 uM, replicate 2
# [3] = 24 h, 10 µM, compound concentration 10 uM, replicate 1
# [4] = 24 h, 10 µM, compound concentration 10 uM, replicate 2
# [5] = 48 h, 10 µM, compound concentration 10 uM, replicate 1
# [6] = 48 h, 10 µM, compound concentration 10 uM, replicate 2
# [7] = 12 h, 1 µM, compound concentration 1 uM, replicate 1
# [8] = 12 h, 1 µM, compound concentration 1 uM, replicate 2
# [9] = 24 h, 1 µM, compound concentration 1 uM, replicate 1
# [10] = 24 h, 1 µM, compound concentration 1 uM, replicate 2
# [11] = 48 h, 1 µM, compound concentration 1 uM, replicate 1
# [12] = 48 h, 1 µM, compound concentration 1 uM, replicate 2
compound,measurement,setting,value
CNCc1ccccc1-c1csc([C@H](C)Nc2nc(C)nc3cc(OC)c(OC)cc23)c1 [BAY-294],Population Apoptotic (%),[1],83% and 29% and 42%
same,Population Fragmented Nuclei (%),[1],16% and 15% and 12%
same,Population Hoechst High Intensity Objects (%),[1],19% and 16% and 22%
same,Population Normal (%),[1],80% and 83% and 77%
same,Population Pyknosed Nuclei (%),[1],82% and 39% and 67%
same,Population Tubulin-Different-Phenotype (%),[1],50% and 90% and 54%
same,Total Cell Count,[1],623 and 618
same,Population Mitochondria Different-Phenotype (%),[2],86% and 88% and 34%
same,Population Normal (%),[2],88% and 95% and 96%
same,Population Tubulin-Different-Phenotype (%),[2],71% and 72% and 98%
same,Total Cell Count,[2],864 and 1201
same,Population Apoptotic (%),[3],71% and 57% and 28%
same,Population Fragmented Nuclei (%),[3],22% and 24% and 13%
same,Population Hoechst High Intensity Objects (%),[3],14% and 18% and 13%
same,Population Mitotic Cells (%),[3],28% and 42% and 72%
same,Population Normal (%),[3],85% and 81% and 86%
same,Population Pyknosed Nuclei (%),[3],77% and 61% and 26%
same,Total Cell Count,[3],631 and 647
same,Population Fragmented Nuclei (%),[4],8% and 5% and 12%
same,Population Membrane Permeable-Phenotype (%),[4],11% and 30%
same,Population Normal (%),[4],87% and 92% and 96%
same,Population Tubulin-Different-Phenotype (%),[4],49% and 76% and 94%
same,Total Cell Count,[4],903 and 1682
same,Population Apoptotic (%),[5],79%
same,Population Fragmented Nuclei (%),[5],31%
same,Population Healthy Nuclei (%),[5],0%
same,Population Hoechst High Intensity Objects (%),[5],18%
same,Population Membrane Permeable-Phenotype (%),[5],0%
same,Population Mitochondria Different-Phenotype (%),[5],100%
same,Population Mitotic Cells (%),[5],20%
same,Population Normal (%),[5],81%
same,Population Pyknosed Nuclei (%),[5],68%
same,Population Tubulin-Different-Phenotype (%),[5],100%
same,Population Apoptotic (%),[6],96%
same,Population Fragmented Nuclei (%),[6],17%
same,Population Healthy Nuclei (%),[6],33%
same,Population Hoechst High Intensity Objects (%),[6],6%
same,Population Membrane Permeable-Phenotype (%),[6],6%
same,Population Mitochondria Different-Phenotype (%),[6],87%
same,Population Mitotic Cells (%),[6],3%
same,Population Normal (%),[6],93%
same,Population Pyknosed Nuclei (%),[6],49%
same,Population Tubulin-Different-Phenotype (%),[6],96%
CN(C)C(=O)/C(C#N)=C/c1ccc(-c2nc3cnc4[nH]ccc4c3n2C2CCCCC2)o1,Population Apoptotic (%),[7],48%
same,Population Fragmented Nuclei (%),[7],9%
same,Population Healthy Nuclei (%),[7],42%
same,Population Hoechst High Intensity Objects (%),[7],12%
same,Population Membrane Permeable-Phenotype (%),[7],2%
same,Population Mitochondria Different-Phenotype (%),[7],68%
same,Population Mitotic Cells (%),[7],51%
same,Population Normal (%),[7],87%
same,Population Pyknosed Nuclei (%),[7],48%
same,Population Tubulin-Different-Phenotype (%),[7],44%
same,Total Cell Count,[7],283
same,Population Apoptotic (%),[8],21%
same,Population Fragmented Nuclei (%),[8],6%
same,Population Healthy Nuclei (%),[8],46%
same,Population Hoechst High Intensity Objects (%),[8],5%
same,Population Membrane Permeable-Phenotype (%),[8],5%
same,Population Mitochondria Different-Phenotype (%),[8],36%
same,Population Mitotic Cells (%),[8],78%
same,Population Normal (%),[8],94%
same,Population Pyknosed Nuclei (%),[8],46%
same,Population Tubulin-Different-Phenotype (%),[8],37%
same,Total Cell Count,[8],175
same,Population Apoptotic (%),[1],41%
same,Population Fragmented Nuclei (%),[1],24%
same,Population Healthy Nuclei (%),[1],39%
same,Population Hoechst High Intensity Objects (%),[1],37%
same,Population Membrane Permeable-Phenotype (%),[1],17%
same,Population Mitochondria Different-Phenotype (%),[1],63%
same,Population Mitotic Cells (%),[1],58%
same,Population Normal (%),[1],62%
same,Population Pyknosed Nuclei (%),[1],36%
same,Population Tubulin-Different-Phenotype (%),[1],60%
same,Total Cell Count,[1],451
same,Population Apoptotic (%),[2],32%
same,Population Fragmented Nuclei (%),[2],17%
same,Population Healthy Nuclei (%),[2],43%
same,Population Hoechst High Intensity Objects (%),[2],25%
same,Population Membrane Permeable-Phenotype (%),[2],15%
same,Population Mitochondria Different-Phenotype (%),[2],50%
same,Population Mitotic Cells (%),[2],67%
same,Population Normal (%),[2],74%
same,Population Pyknosed Nuclei (%),[2],39%
same,Population Tubulin-Different-Phenotype (%),[2],79%
same,Total Cell Count,[2],219
same,Population Apoptotic (%),[9],46%
same,Population Fragmented Nuclei (%),[9],10%
same,Population Healthy Nuclei (%),[9],45%
same,Population Hoechst High Intensity Objects (%),[9],14%
same,Population Membrane Permeable-Phenotype (%),[9],2%
same,Population Mitochondria Different-Phenotype (%),[9],60%
same,Population Mitotic Cells (%),[9],53%
same,Population Normal (%),[9],85%
same,Population Pyknosed Nuclei (%),[9],44%
same,Population Tubulin-Different-Phenotype (%),[9],40%
same,Total Cell Count,[9],316
same,Population Apoptotic (%),[10],21%
same,Population Fragmented Nuclei (%),[10],8%
same,Population Healthy Nuclei (%),[10],68%
same,Population Hoechst High Intensity Objects (%),[10],2%
same,Population Membrane Permeable-Phenotype (%),[10],10%
same,Population Mitochondria Different-Phenotype (%),[10],23%
same,Population Mitotic Cells (%),[10],78%
same,Population Normal (%),[10],97%
same,Population Pyknosed Nuclei (%),[10],22%
same,Population Tubulin-Different-Phenotype (%),[10],34%
same,Total Cell Count,[10],239
same,Population Apoptotic (%),[3],44%
same,Population Fragmented Nuclei (%),[3],25%
same,Population Healthy Nuclei (%),[3],39%
same,Population Hoechst High Intensity Objects (%),[3],41%
same,Population Membrane Permeable-Phenotype (%),[3],9%
same,Population Mitochondria Different-Phenotype (%),[3],61%
same,Population Mitotic Cells (%),[3],55%
same,Population Normal (%),[3],58%
same,Population Pyknosed Nuclei (%),[3],35%
same,Population Tubulin-Different-Phenotype (%),[3],57%
same,Total Cell Count,[3],448
same,Population Apoptotic (%),[4],34%
same,Population Fragmented Nuclei (%),[4],22%
same,Population Healthy Nuclei (%),[4],56%
same,Population Hoechst High Intensity Objects (%),[4],30%
same,Population Membrane Permeable-Phenotype (%),[4],7%
same,Population Mitochondria Different-Phenotype (%),[4],49%
same,Population Mitotic Cells (%),[4],65%
same,Population Normal (%),[4],69%
same,Population Pyknosed Nuclei (%),[4],21%
same,Population Tubulin-Different-Phenotype (%),[4],72%
same,Total Cell Count,[4],280
same,Population Apoptotic (%),[11],45%
same,Population Fragmented Nuclei (%),[11],13%
same,Population Healthy Nuclei (%),[11],49%
same,Population Hoechst High Intensity Objects (%),[11],13%
same,Population Membrane Permeable-Phenotype (%),[11],2%
same,Population Mitochondria Different-Phenotype (%),[11],21%
same,Population Mitotic Cells (%),[11],54%
same,Population Normal (%),[11],86%
same,Population Pyknosed Nuclei (%),[11],37%
same,Population Tubulin-Different-Phenotype (%),[11],30%
same,Total Cell Count,[11],381
same,Population Apoptotic (%),[12],15%
same,Population Fragmented Nuclei (%),[12],9%
same,Population Healthy Nuclei (%),[12],80%
same,Population Hoechst High Intensity Objects (%),[12],3%
same,Population Membrane Permeable-Phenotype (%),[12],8%
same,Population Mitochondria Different-Phenotype (%),[12],5%
same,Population Mitotic Cells (%),[12],84%
same,Population Normal (%),[12],96%
same,Population Pyknosed Nuclei (%),[12],10%
same,Population Tubulin-Different-Phenotype (%),[12],21%
same,Total Cell Count,[12],389
same,Population Apoptotic (%),[5],46%
same,Population Fragmented Nuclei (%),[5],26%
same,Population Healthy Nuclei (%),[5],46%
same,Population Hoechst High Intensity Objects (%),[5],34%
same,Population Membrane Permeable-Phenotype (%),[5],13%
same,Population Mitochondria Different-Phenotype (%),[5],29%
same,Population Mitotic Cells (%),[5],53%
same,Population Normal (%),[5],65%
same,Population Pyknosed Nuclei (%),[5],27%
same,Population Tubulin-Different-Phenotype (%),[5],40%
same,Total Cell Count,[5],490
same,Population Apoptotic (%),[6],35%
same,Population Fragmented Nuclei (%),[6],18%
same,Population Healthy Nuclei (%),[6],67%
same,Population Hoechst High Intensity Objects (%),[6],21%
same,Population Membrane Permeable-Phenotype (%),[6],10%
same,Population Mitochondria Different-Phenotype (%),[6],17%
same,Population Mitotic Cells (%),[6],64%
same,Population Normal (%),[6],78%
same,Population Pyknosed Nuclei (%),[6],13%
same,Population Tubulin-Different-Phenotype (%),[6],49%
same,Total Cell Count,[6],338

# From ChEMBL document CHEMBL4689842, “EUbOPEN Chemogenomics Library wave 1” (2021)
